According to ChEMBL document CHEMBL5705894, “SB1518, a novel macrocyclic pyrimidine-based JAK2 inhibitor for the treatment of myeloid and lymphoid malignancies” (Leukemia, 2011):
Active and inactive are the calls of the source. The calls are words filed in the database; no cut-off is given here.

Experiments:
CHL-1 = assay: Antiproliferative activity against human CHL-1 cells assessed as inhibition of cell viability incubated for 48 hrs by CellTiterGlo assay; assay type: functional, cell-based; settings: CHL-1, 48 h
Method in brief: (§1)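 Cells seeded at 30–50% confluency in 96-well plates, then treated the next day in triplicate at up to 10 μM for 48 h. Viability read by CellTiter-Glo luminescence. IC50 taken from fitted dose–response curves.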

[1] = tested on: Tyrosine-protein kinase JAK2 (Homo sapiens), O60674 [V617F]; settings: HEL 92.1.7, dose 1000.0 nM, time 4-24 hrs
Chain of Tyrosine-protein kinase JAK2 (Homo sapiens), O60674 [V617F] (O60674 whole entry V617F): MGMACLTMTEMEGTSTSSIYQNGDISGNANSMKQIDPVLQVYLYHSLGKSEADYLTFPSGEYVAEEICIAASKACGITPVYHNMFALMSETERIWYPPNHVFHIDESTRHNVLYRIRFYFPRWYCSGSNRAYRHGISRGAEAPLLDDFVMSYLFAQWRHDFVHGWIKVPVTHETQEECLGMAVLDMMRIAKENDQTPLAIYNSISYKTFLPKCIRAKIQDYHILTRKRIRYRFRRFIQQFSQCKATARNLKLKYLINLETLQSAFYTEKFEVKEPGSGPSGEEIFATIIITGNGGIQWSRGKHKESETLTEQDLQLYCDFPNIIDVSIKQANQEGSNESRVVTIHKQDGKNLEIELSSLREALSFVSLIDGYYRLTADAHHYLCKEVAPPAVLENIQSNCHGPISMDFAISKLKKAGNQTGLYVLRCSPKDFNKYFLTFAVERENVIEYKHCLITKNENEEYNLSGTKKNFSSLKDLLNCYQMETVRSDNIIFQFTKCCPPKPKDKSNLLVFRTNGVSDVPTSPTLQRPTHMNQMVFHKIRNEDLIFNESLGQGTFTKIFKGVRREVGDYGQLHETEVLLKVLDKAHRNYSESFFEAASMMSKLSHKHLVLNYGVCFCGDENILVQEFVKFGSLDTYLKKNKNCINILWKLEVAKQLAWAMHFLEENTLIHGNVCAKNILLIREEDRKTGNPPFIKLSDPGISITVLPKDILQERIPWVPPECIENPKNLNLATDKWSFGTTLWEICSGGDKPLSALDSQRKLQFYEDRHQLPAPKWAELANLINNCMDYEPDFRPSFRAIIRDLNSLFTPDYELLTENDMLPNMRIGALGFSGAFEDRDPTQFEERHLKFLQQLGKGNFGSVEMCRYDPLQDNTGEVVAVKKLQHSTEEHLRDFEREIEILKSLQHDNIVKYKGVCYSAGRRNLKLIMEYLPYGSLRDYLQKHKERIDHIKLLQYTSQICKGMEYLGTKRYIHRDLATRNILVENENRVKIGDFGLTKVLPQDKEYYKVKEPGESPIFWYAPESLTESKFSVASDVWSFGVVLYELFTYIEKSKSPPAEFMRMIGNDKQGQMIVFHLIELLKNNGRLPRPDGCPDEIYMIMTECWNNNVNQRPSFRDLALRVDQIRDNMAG

T47D = assay: Antiproliferative activity against human T47D cells assessed as inhibition of cell viability incubated for 48 hrs by CellTiterGlo assay; assay type: functional, cell-based
Method in brief: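 Cells from ATCC, grown per supplier guidance, were seeded at 30–50% confluency and dosed the next day in triplicate at concentrations up to 10 μM for 48 h. Viability was read by luminescent ATP (CellTiter-Glo), and IC50 was fitted from dose–response curves.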

[2] = biological target: Tyrosine-protein kinase JAK2 (Homo sapiens) (UniProt O60674); settings: Jurkat, dose 40-1000 nM, time 3.0 hrs
Chain of Tyrosine-protein kinase JAK2 (Homo sapiens) (O60674 whole entry): as the sequence (O60674 whole entry V617F) above, with F617V counted along it

SET-2 [3] = assay: Anti-tumor activity against human SET2 cells xenografted in SCID Beige mouse assessed as tumor growth inhibition at 150 mg/kg, po administered for 18 days and measured twice a week relative to control; assay type: functional; settings: SET-2, 432 h, time 18 day, read-out: TGI
Method in brief: (§2)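 SCID beige mice received 5 × 10^6 SET-2 cells subcutaneously in the right flank, in serum-free medium mixed 1:1 with Matrigel. Dosing began when tumors averaged about 280 mm3 (day 31). Oral gavage at 10 ml/kg for 18 consecutive days, 12 mice per group. Caliper volume = (w² × l)/2. Animals were killed 3 h after the final dose.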

[4] = Induction of apoptosis in human EPC cells derived from polycythemia vera patients assessed as activation of caspase-3/7 level incubated for 16 hrs; assay type: toxicity, cell-based; settings: Homo sapiens, EPC
SET-2 [5] = assay: Induction of apoptosis in human SET2 cells assessed as activation of caspase-3/7 incubated for 16 hrs; assay type: functional, cell-based
Method in brief: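 SET-2 and Karpas 1106P cells were exposed to graded drug concentrations for 16 h. Apoptosis was read as caspase-3/7 activation.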

[6] = tested on: Tyrosine-protein kinase JAK2 (Mus musculus), Q62120 [V617F]; assay: Inhibition of JAK2 V617F mutant expressed in mouse BaF3 cells assessed as reduction of STAT5 phosphorylation at Y694 by Western blotting analysis; assay type: cell-based
Chain of Tyrosine-protein kinase JAK2 (Mus musculus), Q62120 [V617F] (Q62120 as listed by the source): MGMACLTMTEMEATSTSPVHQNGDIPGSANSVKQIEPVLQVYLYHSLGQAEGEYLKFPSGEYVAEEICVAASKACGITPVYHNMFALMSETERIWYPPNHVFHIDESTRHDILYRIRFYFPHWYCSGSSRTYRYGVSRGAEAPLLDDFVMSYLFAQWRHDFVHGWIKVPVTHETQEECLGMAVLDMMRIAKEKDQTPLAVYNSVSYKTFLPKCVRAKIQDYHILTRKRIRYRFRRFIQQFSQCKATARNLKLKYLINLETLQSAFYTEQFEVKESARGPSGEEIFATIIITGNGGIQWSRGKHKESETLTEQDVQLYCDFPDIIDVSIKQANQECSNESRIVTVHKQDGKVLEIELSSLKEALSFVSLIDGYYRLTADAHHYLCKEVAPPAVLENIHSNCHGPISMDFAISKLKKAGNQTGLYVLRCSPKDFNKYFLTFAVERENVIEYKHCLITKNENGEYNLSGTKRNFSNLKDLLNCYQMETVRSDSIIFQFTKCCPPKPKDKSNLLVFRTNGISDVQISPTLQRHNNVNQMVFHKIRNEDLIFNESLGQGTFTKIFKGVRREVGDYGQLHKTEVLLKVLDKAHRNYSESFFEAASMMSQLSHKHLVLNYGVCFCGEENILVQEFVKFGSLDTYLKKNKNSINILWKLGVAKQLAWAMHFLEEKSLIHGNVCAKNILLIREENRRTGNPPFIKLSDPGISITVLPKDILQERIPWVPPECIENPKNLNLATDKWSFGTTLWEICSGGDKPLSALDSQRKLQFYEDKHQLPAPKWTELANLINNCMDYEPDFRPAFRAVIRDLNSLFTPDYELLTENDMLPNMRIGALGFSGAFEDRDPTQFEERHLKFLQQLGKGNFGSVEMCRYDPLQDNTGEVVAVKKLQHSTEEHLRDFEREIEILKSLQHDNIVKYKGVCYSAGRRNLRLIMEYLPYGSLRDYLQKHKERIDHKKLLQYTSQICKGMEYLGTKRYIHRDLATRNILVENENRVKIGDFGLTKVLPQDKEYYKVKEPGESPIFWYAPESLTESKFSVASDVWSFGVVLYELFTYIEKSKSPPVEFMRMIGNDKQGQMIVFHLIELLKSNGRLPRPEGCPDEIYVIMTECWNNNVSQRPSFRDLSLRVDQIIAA

[7] = tested on: Tyrosine-protein kinase JAK2 (Mus musculus), Q62120 [V617F]; assay: Inhibition of JAK2 V617F mutant expressed in mouse BaF3 cells assessed as decreased total tyrosine phosphorylation at 1000 nM incubated for 3 hrs by Western blotting analysis; assay type: cell-based
HCT-116 = assay: Antiproliferative activity against human HCT-116 cells assessed as inhibition of cell viability incubated for 48 hrs by CellTiterGlo assay; assay type: functional, cell-based; settings: HCT-116, 48 h; method in brief: as §1
Jurkat E6.1 = assay: Antiproliferative activity against human Jurkat E6.1 cells assessed as inhibition of cell viability incubated for 48 hrs by CellTiterGlo assay; assay type: functional, cell-based; settings: Jurkat E6.1, 48 h; method in brief: as §1
SET-2 [8] = assay: Anti-tumor activity against human SET2 cells xenografted in SCID Beige mouse assessed as tumor growth inhibition at 75 mg/kg, po administered for 18 days and measured twice a week relative to control; assay type: functional; settings: SET-2, 432 h, time 18 day, read-out: TGI; method in brief: as §2
Karpas-1106P [9] = assay: Antiproliferative activity against human KARPAS-1106P cells harboring JAK2 assessed as inhibition of cell viability incubated for 48 hrs by CellTiterGlo assay; assay type: functional, cell-based; method in brief: as §1
BaF3 = assay: Antiproliferative activity against mouse BaF3 cells harboring JAK2 V617F mutant assessed as inhibition of cell viability incubated for 48 hrs by CellTiterGlo assay; assay type: functional, cell-based; settings: BaF3, 48 h; method in brief: as §1
[10] = tested on: Tyrosine-protein kinase JAK2 (Homo sapiens), O60674 [V617F]; settings: HEL 92.1.7, dose 8-1000 nM, time 3.0 hrs
[11] = tested on: Tyrosine-protein kinase JAK2 (Homo sapiens), O60674 [V617F]; settings: HEL 92.1.7, dose 8-1000 nM, time 3.0 hrs; remark: listed apart in the source
[12] = tested on: Tyrosine-protein kinase JAK2 (Homo sapiens), O60674 [V617F]; settings: SET2, dose 8-1000 nM, time 3.0 hrs
A549 = assay: Antiproliferative activity against human A549 cells assessed as inhibition of cell viability incubated for 48 hrs by CellTiterGlo assay; assay type: functional, cell-based; settings: A549, 48 h; method in brief: as §1
[13] = In vivo inhibition of JAK2 V617F mutant in athymic BALB/c nude mouse xenografted with mouse BaF3 cells administered for 24 hrs; assay type: functional
Karpas-1106P [14] = assay: Induction of cell cycle arrest in human KARPAS-1106P cells expressing JAK2 assessed as accumulation of cells at G0/1 phase incubated for 24 hrs by PI staining based flow cytometry; assay type: functional
Method in brief: (§3)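 Cells were fixed in 70% ice-cold ethanol and stained with propidium iodide, then analysed by flow cytometry for cell-cycle distribution.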

NCI-H322M = assay: Antiproliferative activity against human NCI-H322M cells assessed as inhibition of cell viability incubated for 48 hrs by CellTiterGlo assay; assay type: functional, cell-based; method in brief: as §1
[15] = biological target: Tyrosine-protein kinase JAK2 (Homo sapiens) (UniProt O60674); settings: HEK-293T, dose 8-1000 nM, time 3.0 hrs
SET-2 [16] = assay: Induction of cell cycle arrest in human SET2 cells expressing JAK2 V617F mutant assessed as decrease in accumulation of cells at S-phase incubated for 24 hrs by PI staining based flow cytometry; assay type: functional; method in brief: as §3
[17] = tested on: Tyrosine-protein kinase JAK2 (Homo sapiens), O60674 [V617F]; settings: SET2, dose 8-1000 nM, time 3.0 hrs; remark: listed apart in the source
MCF7 = assay: Antiproliferative activity against human MCF7 cells assessed as inhibition of cell viability incubated for 48 hrs by CellTiterGlo assay; assay type: functional, cell-based; settings: MCF7, 48 h; method in brief: as §1
[18] = biological target: Tyrosine-protein kinase JAK2 (Homo sapiens) (UniProt O60674); settings: HEK-293T, dose 8-1000 nM, time 3.0 hrs; remark: listed apart in the source
[19] = tested on: Tyrosine-protein kinase JAK2 (Homo sapiens), O60674 [V617F]; settings: HEL 92.1.7, dose 1000.0 nM, time 3.0 hrs
MKN-7 = assay: Antiproliferative activity against human MKN-7 cells assessed as inhibition of cell viability incubated for 48 hrs by CellTiterGlo assay; assay type: functional, cell-based; settings: MKN-7, 48 h; method in brief: as §1
PC-3 = assay: Antiproliferative activity against human PC-3 cells assessed as inhibition of cell viability incubated for 48 hrs by CellTiterGlo assay; assay type: functional, cell-based; settings: PC-3, 48 h; method in brief: as §1
[20] = tested on: KATO III stomach cancer cell line; assay: Antiproliferative activity against human KATO III stomach cancer cell line assessed as inhibition of cell viability incubated for 48 hrs by CellTiterGlo assay; assay type: functional, cell-based; method in brief: as §1
U-266 = assay: Antiproliferative activity against human U-266 cells assessed as inhibition of cell viability incubated for 48 hrs by CellTiterGlo assay; assay type: functional, cell-based; settings: U-266, 48 h; method in brief: as §1
[21] = biological target: Tyrosine-protein kinase JAK2 (Homo sapiens) (UniProt O60674); settings: HEK-293T, dose 8-1000 nM, time 3.0 hrs; remark: listed apart in the source

For `C1=N/C2=N/c3ccc(OCCN4CCCC4)c(c3)COC/C=C/COCc3cccc(c3)C(=C1)N2` [PACRITINIB], the IC50 (CHL-1) was 1.4 µM, the inhibition [1] was “Tde” and the IC50 (T47D) was 1.28 µM. The inhibition [2] was “Active”, the inhibition in vivo at 150 mg/kg (SET-2 [3]) was 61% and the EC50 [4] was 0.224 µM. For the same compound, the Activity (SET-2 [5]) was “Dose-Dependent Effect”, the EC50 (SET-2 [5]; SET-2, 16 h) was 0.571 µM and the inhibition [6] was “Active”. The inhibition [7] was “Active”, the IC50 (HCT-116) was 1.69 µM and the IC50 (Jurkat E6.1) was 0.839 µM. It also gave an inhibition in vivo at 75 mg/kg (SET-2 [8]) of 40%, an IC50 (Karpas-1106P [9]) of 0.348 µM and an IC50 (BaF3) of 0.16 µM. The inhibition [10] was “Dose-Dependent Effect”, the inhibition [11] was “Active” and the inhibition [12] was “Active”. For the same compound, the IC50 (A549) was 2.55 µM, the FIC50 [13] was 0.019 µM and the Activity (Karpas-1106P [14]) was “Dose-Dependent Effect”. For the same compound, the IC50 (NCI-H322M) was 2.18 µM, the inhibition [15] was “Dose-Dependent Effect” and the Activity (SET-2 [16]) was “Dose-Dependent Effect”. For the same compound, the inhibition [17] was “Dose-Dependent Effect”, the IC50 (MCF7) was 0.853 µM and the inhibition [18] was “Dose-Dependent Effect”. For the same compound, the inhibition [19] was “Active”, the IC50 (MKN-7) was 2.04 µM and the IC50 (PC-3) was 0.77 µM. The IC50 [20] was 2.06 µM, the IC50 (U-266) was 1.35 µM and the inhibition [21] was “Dose-Dependent Effect”.
